In ChEMBL document CHEMBL3853298, “Total synthesis and in vitro bioevaluation of clavaminols A, C, H & deacetyl clavaminol H as potential chemotherapeutic and antibiofilm agents” (Eur J Med Chem, 2016):
In brackets after ≈: the same amount, converted by molar mass. Activity calls are given as the source filed them. No cut-off for these calls is given here.

Columns and labels:
Staphylococcus aureus [1] = assay: Antibacterial activity against Staphylococcus aureus MTCC 96 after 24 hrs by well diffusion method; type: functional; conditions: MTCC 96, 24 h
How it was run: (§1)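 Bacteria spread (0.1 mL suspension) on Mueller-Hinton agar; 6.0 mm wells loaded with compound over a 250 to 0.48 per-well dose range, methanol as negative control. Incubated 24 h at 37 °C. MIC taken as the lowest concentration still giving an inhibition zone. Duplicates, mean reported.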

Bacillus subtilis [2] = assay: Antibacterial activity against Bacillus subtilis MTCC 121 after 24 hrs by well diffusion method; type: functional; conditions: MTCC 121, 24 h; how it was run: as §1
Micrococcus luteus [3] = assay: Antibacterial activity against Micrococcus luteus MTCC 2470 after 24 hrs by well diffusion method; type: functional; conditions: MTCC 2470, 24 h; how it was run: as §1
Staphylococcus aureus [4] = assay: Antibacterial activity against Staphylococcus aureus MLS16 MTCC 2940 after 24 hrs by well diffusion method; type: functional; conditions: MLS16 MTCC 2940, 24 h; how it was run: as §1
Raoultella planticola [5] = assay: Antibacterial activity against Klebsiella planticola MTCC 530 after 24 hrs by well diffusion method; type: functional; conditions: MTCC 530, 24 h; how it was run: as §1
Escherichia coli [6] = assay: Antibacterial activity against Escherichia coli MTCC 739 after 24 hrs by well diffusion method; type: functional; conditions: MTCC 739, 24 h; how it was run: as §1
Pseudomonas aeruginosa [7] = assay: Antibacterial activity against Pseudomonas aeruginosa MTCC 2453 after 24 hrs by well diffusion method; type: functional; conditions: MTCC 2453, 24 h; how it was run: as §1
Staphylococcus aureus [8] = assay: Bactericidal activity against Staphylococcus aureus MTCC 96 after 24 hrs; type: functional; conditions: MTCC 96, 24 h
How it was run: (§2)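 Broth macrodilution in Mueller Hinton broth, compound serially diluted from 150 down to 0. Overnight bacterial culture added to a final 1.5 × 10^8 CFU/mL (0.5 McFarland), 24 h at 37 °C. Suspension then subcultured onto Mueller Hinton agar for 24 h at 37 °C. MBC is the lowest concentration killing the strain. Duplicates.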

Bacillus subtilis [9] = assay: Bactericidal activity against Bacillus subtilis MTCC 121 after 24 hrs; type: functional; conditions: MTCC 121, 24 h; how it was run: as §2
Staphylococcus aureus [10] = assay: Bactericidal activity against Staphylococcus aureus MLS16 MTCC 2940 after 24 hrs; type: functional; conditions: MLS16 MTCC 2940, 24 h; how it was run: as §2
Micrococcus luteus [11] = assay: Bactericidal activity against Micrococcus luteus MTCC 2470 after 24 hrs; type: functional; conditions: MTCC 2470, 24 h; how it was run: as §2
Raoultella planticola [12] = assay: Bactericidal activity against Klebsiella planticola MTCC 530 after 24 hrs; type: functional; conditions: MTCC 530, 24 h; how it was run: as §2
Escherichia coli [13] = assay: Bactericidal activity against Escherichia coli MTCC 739 after 24 hrs; type: functional; conditions: MTCC 739, 24 h; how it was run: as §2
Pseudomonas aeruginosa [14] = assay: Bactericidal activity against Pseudomonas aeruginosa MTCC 2453 after 24 hrs; type: functional; conditions: MTCC 2453, 24 h; how it was run: as §2
Staphylococcus aureus [15] = assay: Antibiofilm activity against Staphylococcus aureus MTCC 96 incubated for 24 hrs under static condition by crystal violet staining-based assay; type: functional
How it was run: (§3)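 Strains grown overnight in tryptone soy broth with 0.5% glucose. Compound (250 to 0) mixed with inoculum at 5 × 10^5 CFU/mL in polystyrene microtiter plates. Non-adherent cells washed off with PBS; wells stained with 0.1% crystal violet, dye solubilised in 95% ethanol, absorbance read at 540 nm. IC50 for 50% biofilm inhibition taken from dose-response curves. Triplicates, mean ± S.D.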

Bacillus subtilis [16] = assay: Antibiofilm activity against Bacillus subtilis MTCC 121 incubated for 24 hrs under static condition by crystal violet staining-based assay; type: functional; how it was run: as §3
Staphylococcus aureus [17] = assay: Antibiofilm activity against Staphylococcus aureus MLS16 MTCC 2940 incubated for 24 hrs under static condition by crystal violet staining-based assay; type: functional; how it was run: as §3
Micrococcus luteus [18] = assay: Antibiofilm activity against Micrococcus luteus MTCC 2470 incubated for 24 hrs under static condition by crystal violet staining-based assay; type: functional; how it was run: as §3
Raoultella planticola [19] = assay: Antibiofilm activity against Klebsiella planticola MTCC 530 incubated for 24 hrs under static condition by crystal violet staining-based assay; type: functional; how it was run: as §3
Escherichia coli [20] = assay: Antibiofilm activity against Escherichia coli MTCC 739 incubated for 24 hrs under static condition by crystal violet staining-based assay; type: functional; how it was run: as §3
Pseudomonas aeruginosa [21] = assay: Antibiofilm activity against Pseudomonas aeruginosa MTCC 2453 incubated for 24 hrs under static condition by crystal violet staining-based assay; type: functional; how it was run: as §3
Micrococcus luteus [22] = assay: Induction of intracellular ROS accumulation in Micrococcus luteus MTCC 2470 sessile biofilm cells at 0.5 to 4 ug/ml after 24 hrs by DCFH-DA staining-based assay; type: functional, cell-based
How it was run: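 Intracellular ROS was measured in M. luteus MTCC 2470 biofilms grown in 24-well plates. Mature biofilms were treated and incubated 24 h at 30 °C together with […] DCFH-DA. Well contents were centrifuged at 5000 × g for 10 min. Fluorescence (ex 485/em 535 nm) was read separately for supernatant and for sessile cells resuspended in PBS. Triplicate, mean ± S.D.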

O=C(O)c1cn(C2CC2)c2cc(N3CCNCC3)c(F)cc2c1=O [CIPROFLOXACIN]
MIC (Staphylococcus aureus [1]): 0.9 µg/mL (≈ 2.72 µM) | MIC (Bacillus subtilis [2]): 0.9 µg/mL (≈ 2.72 µM) | MIC (Micrococcus luteus [3]): 0.9 µg/mL (≈ 2.72 µM) | MIC (Staphylococcus aureus [4]): 0.9 µg/mL (≈ 2.72 µM) | MIC (Raoultella planticola [5]): 0.9 µg/mL (≈ 2.72 µM) | MIC (Escherichia coli [6]): 0.9 µg/mL (≈ 2.72 µM) | MIC (Pseudomonas aeruginosa [7]): 0.9 µg/mL (≈ 2.72 µM) | MBC (Staphylococcus aureus [8]): 0.9 µg/mL (≈ 2.72 µM) | MBC (Bacillus subtilis [9]): 1.9 µg/mL (≈ 5.73 µM) | MBC (Staphylococcus aureus [10]): 0.9 µg/mL (≈ 2.72 µM) | MBC (Micrococcus luteus [11]): 1.9 µg/mL (≈ 5.73 µM) | MBC (Raoultella planticola [12]): 0.9 µg/mL (≈ 2.72 µM) | MBC (Escherichia coli [13]): 0.9 µg/mL (≈ 2.72 µM) | MBC (Pseudomonas aeruginosa [14]): 1.9 µg/mL (≈ 5.73 µM) | IC50 (Staphylococcus aureus [15]): 0.6 µg/mL (≈ 1.81 µM) | IC50 (Bacillus subtilis [16]): 0.7 µg/mL (≈ 2.11 µM) | IC50 (Staphylococcus aureus [17]): 0.4 µg/mL (≈ 1.21 µM) | IC50 (Micrococcus luteus [18]): 0.5 µg/mL (≈ 1.51 µM) | IC50 (Raoultella planticola [19]): 0.6 µg/mL (≈ 1.81 µM) | INH (Escherichia coli [20]): 0.8 µg/mL | INH (Pseudomonas aeruginosa [21]): 0.7 µg/mL | Activity (Micrococcus luteus [22]): Active
